According to ChEMBL document CHEMBL1138222, “9-Benzylidene-naphtho[2,3-b]thiophen-4-ones as novel antimicrotubule agents-synthesis, antiproliferative activity, and inhibition of tubulin polymerization” (J Med Chem, 2006):
Activity calls are given as the source filed them. The rule behind the calls is not given here.

Assays:
[1] = tested on: L1210; assay: Antiproliferative activity against L1210 VCR cells by XTT assay after 48 hrs; type: functional, cell-based; settings: Mus musculus, L1210, 48 h
Outline: (§1)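 Tumour cell lines were seeded at 1 × 10^3 to 8 × 10^4 cells/well for logarithmic growth and exposed to a concentration series for 48 h. Proliferation was read as cellular metabolic activity by XTT. IC50 came from dose-response curves by nonlinear regression, with at least two replicates.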

[2] = Cell cycle arrest in KB/HeLa cells by accumulation at G1 phase at 0.3 nM; type: functional, cell-based; settings: Homo sapiens
Outline: (§2)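 Subconfluent KB/HeLa cells were treated with a concentration series for 24 h at 37 °C, then detached and fixed in 70% ethanol. DNA was stained with propidium iodide alongside RNase digestion and measured by flow cytometry. Phase fractions came from cell-cycle modelling software, and IC50 from nonlinear regression.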

[3] = tested on: P388; assay: Inhibition of P388 cells growth subcutaneously implanted in CD2F1 mouse at 50 mg/kg, ip between 9 to 14 days; type: functional, organism-based; parameters: dose 50 mg/kg
Outline: (§3)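 Female CD2F1 mice aged 5-6 weeks received ~1 mm3 P388 tumour fragments subcutaneously on day 0. Dosing was intraperitoneal at 0.1 mL/10 g on days 5, 12 and 19, at 100, 50 or 25 mg/kg; controls received DMSO vehicle. Body weight and subcutaneous tumour growth were recorded three times per week.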

[4] = Cell cycle arrest in KB/HeLa cells by accumulation at S phase at 1 nM; type: functional, cell-based; settings: Homo sapiens; outline: as §2
[5] = Cell cycle arrest in KB/HeLa cells by accumulation at S phase at 31.6 nM; type: functional, cell-based; settings: Homo sapiens; outline: as §2
[6] = Cell cycle arrest in KB/HeLa cells by accumulation at G1 phase at 1 nM; type: functional, cell-based; settings: Homo sapiens; outline: as §2
[7] = molecular target: Tubulin (Sus scrofa, UniProt P02554+P02550); assay: Inhibition of tubulin polymerization in porcine brain
[8] = tested on: K562; assay: Antiproliferative activity against human K562 cell line; type: functional, cell-based
[9] = molecular target: T1, Tubulin (Homo sapiens) (UniProt P68371+Q9H4B7+P0DPH7+P68366+Q13509+Q71U36+P04350+Q3ZCM7+P07437+P68363+Q9BQE3+Q6PEY2+Q13885+Q9BVA1+Q9BUF5); assay: Displacement of [3H]paclitaxel from tubulin by SPA assay; type: protein-complex assay
[10] = Cell cycle arrest in KB/HeLa cells by accumulation at S phase at 3.16 nM; type: functional, cell-based; settings: Homo sapiens; outline: as §2
[11] = Cell cycle arrest in KB/HeLa cells by accumulation at S phase at 316 nM; type: functional, cell-based; settings: Homo sapiens; outline: as §2
[12] = tested on: Mus musculus; assay: Increase in survival of CD2F1 mouse subcutaneously implanted with P388 cells at 100 mg/kg after 21 days; type: functional; settings: route intraperitoneal
[13] = Cell cycle arrest in KB/HeLa cells by accumulation at G2/M phase at 10 nM; type: functional, cell-based; settings: Homo sapiens; outline: as §2
[14] = Cell cycle arrest in KB/HeLa cells by accumulation at G2/M phase at 3.16 nM; type: functional, cell-based; settings: Homo sapiens
[15] = Cell cycle arrest in KB/HeLa cells by accumulation at G1 phase at 316 nM; type: functional, cell-based; settings: Homo sapiens; outline: as §2
[16] = Cell cycle arrest in KB/HeLa cells by accumulation at G1 phase at 0.1 nM; type: functional, cell-based; settings: Homo sapiens; outline: as §2
[17] = molecular target: T1, Tubulin (Homo sapiens); assay: Displacement of [3H]colchicine from tubulin by SPA assay; type: protein-complex assay
[18] = tested on: P388; assay: Antiproliferative activity against P388 ADR cells by XTT assay after 48 hrs; type: functional, cell-based; settings: Mus musculus, P388, 48 h; outline: as §1
[19] = tested on: P388; assay: Inhibition of P388 cells growth subcutaneously implanted in CD2F1 mouse at 25 mg/kg, ip after 7 days; type: functional, organism-based; parameters: dose 25 mg/kg; outline: as §3
[20] = tested on: NCI-H460; assay: Antiproliferative activity against NCI-H460 cells by XTT assay after 48 hrs; type: functional, cell-based; settings: Homo sapiens, NCI-H460, 48 h; outline: as §1
[21] = Cell cycle arrest in KB/HeLa cells by accumulation at S phase at 10 nM; type: functional, cell-based; settings: Homo sapiens; outline: as §2
[22] = tested on: K562; assay: Cell cycle arrest in K562 cells by accumulation at G2/M phase at 0.1 uM; type: functional, Homo sapiens
Outline: (§4)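 K562 leukaemia cells were exposed to compound for 24 h at 37 °C, pelleted, and washed in PBS. They were fixed in ice-cold 70% ethanol for 30 min at 4 °C. Staining was 30 min in the dark with propidium iodide (0.2 mg/mL) plus RNase (2 mg/mL) in PBS. DNA content was measured by flow cytometry with 488 nm argon laser excitation.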

[23] = Cell cycle arrest in KB/HeLa cells by accumulation at G2/M phase at 0.1 nM; type: functional, cell-based; settings: Homo sapiens; outline: as §2
[24] = Cell cycle arrest in KB/HeLa cells by accumulation at G2/M phase at 100 nM; type: functional, cell-based; settings: Homo sapiens; outline: as §2
[25] = tested on: RKO; assay: Antiproliferative activity against RKO cells by XTT assay after 48 hrs; type: functional, cell-based; settings: Homo sapiens
Outline: (§5)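 RKO colon adenocarcinoma cells carry an ecdysone-inducible p27kip1 vector. On day 1 they were plated with 3 µM ponasterone A (induced, 2 × 10^4 cells/well) or without it (not induced, 6 × 10^3 cells/well) and held 24 h at 37 °C. Compound or DMSO control was then added for 48 h at 37 °C, followed by a standard XTT read-out.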

[26] = tested on: RKO; assay: Antiproliferative activity against RKO cells with ectopic-induced p27kip1-expression by XTT assay after 48 hrs; type: functional, cell-based; settings: Homo sapiens; outline: as §5
[27] = Cell cycle arrest in KB/HeLa cells by accumulation at S phase at 0.1 nM; type: functional, cell-based; settings: Homo sapiens; outline: as §2
[28] = Cell cycle arrest in KB/HeLa cells by accumulation at S phase at 0.3 nM; type: functional, cell-based; settings: Homo sapiens; outline: as §2
[29] = tested on: Mus musculus; assay: Increase in survival of CD2F1 mouse subcutaneously implanted with P388 cells at 25 mg/kg after 21 days; type: functional; settings: route intraperitoneal
[30] = tested on: MDR; assay: Antiproliferative activity against LT12 MDR cells by XTT assay after 48 hrs; type: functional, cell-based; settings: Rattus norvegicus; outline: as §1
[31] = tested on: P388; assay: Antiproliferative activity against P388 cells by XTT assay after 48 hrs; type: functional, cell-based; settings: Mus musculus, P388, 48 h; outline: as §1
[32] = tested on: K562; assay: Cell cycle arrest in K562 cells by accumulation at G2/M phase at 0.03 uM; type: functional, Homo sapiens; outline: as §4
[33] = Cell cycle arrest in KB/HeLa cells by accumulation at G1 phase at 10 nM; type: functional, cell-based; settings: Homo sapiens; outline: as §2
[34] = tested on: L1210; assay: Antiproliferative activity against L1210 cells by XTT assay after 48 hrs; type: functional, cell-based; settings: Mus musculus, L1210, 48 h; outline: as §1
[35] = Cell cycle arrest in KB/HeLa cells by accumulation at G2/M phase at 31.6 nM; type: functional, cell-based; settings: Homo sapiens; outline: as §2
[36] = Cell cycle arrest in KB/HeLa cells by accumulation at S phase at 100 nM; type: functional, cell-based; settings: Homo sapiens; outline: as §2
[37] = Cell cycle arrest in KB/HeLa cells by accumulation at G2/M phase at 1 nM; type: functional, cell-based; settings: Homo sapiens; outline: as §2
[38] = cells; settings: Rattus norvegicus, LT12, 48 h
[39] = Cell cycle arrest in KB/HeLa cells by accumulation at G1 phase at 3.16 nM; type: functional, cell-based; settings: Homo sapiens; outline: as §2
[40] = Cell cycle arrest in KB/HeLa cells by accumulation at G2/M phase; type: functional, cell-based; settings: Homo sapiens; outline: as §2
[41] = Cell cycle arrest in KB/HeLa cells by accumulation at G1 phase at 100 nM; type: functional, cell-based; settings: Homo sapiens; outline: as §2
[42] = tested on: SK-OV-3; assay: Antiproliferative activity against SKOV3 cells by XTT assay after 48 hrs; type: functional, cell-based; settings: Homo sapiens, SK-OV-3, 48 h; outline: as §1
[43] = tested on: Mus musculus; assay: Increase in survival of CD2F1 mouse subcutaneously implanted with P388 cells at 50 mg/kg after 21 days; type: functional; settings: route intraperitoneal
[44] = Cell cycle arrest in KB/HeLa cells by accumulation at G1 phase at 31.6 nM; type: functional, cell-based; settings: Homo sapiens; outline: as §2
[45] = Cell cycle arrest in KB/HeLa cells by accumulation at G2/M phase at 0.3 nM; type: functional, cell-based; settings: Homo sapiens; outline: as §2
[46] = tested on: K562; assay: Cell cycle arrest in K562 cells by accumulation at G2/M phase at 0.06 uM; type: functional, Homo sapiens; outline: as §4
[47] = Cell cycle arrest in KB/HeLa cells by accumulation at G2/M phase at 316 nM; type: functional, cell-based; settings: Homo sapiens; outline: as §2
[48] = tested on: SF-268; assay: Antiproliferative activity against SF268 cells by XTT assay after 48 hrs; type: functional, cell-based; settings: Homo sapiens, SF-268, 48 h; outline: as §1
[49] = Antiproliferative activity against KB/HeLa cells by XTT assay after 48 hrs; type: functional, cell-based; settings: Homo sapiens; outline: as §1

SMILES: COc1cc(/C=C2/c3ccccc3C(=O)c3ccsc32)cc(OC)c1O
- IC50 [1]: 0.68 µM
- Activity [2]: 65.6%
- Activity [3]: Active
- Activity [4]: 25.9%
- Activity [5]: 26%
- Activity [6]: 65.7%
- IC50 [7]: 0.38 µM
- IC50 [8]: 0.05 µM
- Activity [9]: inactive
- Activity [10]: 24.5%
- Activity [11]: 9.8%
- Activity [12]: 106%
- Activity [13]: 8.8%
- Activity [14]: 9.2%
- Activity [15]: 0.8%
- Activity [16]: 65.8%
- Activity [17]: 0.27 µM
- IC50 [18]: 0.22 µM
- Activity [19]: Active
- IC50 [20]: 0.05 µM
- Activity [21]: 26.5%
- Activity [22]: 72%
- Activity [23]: 9.7%
- Activity [24]: 52.2%
- IC50 [25]: 0.03 µM
- IC50 [26]: > 9 µM
- Activity [27]: 24.6%
- Activity [28]: 25.3%
- Activity [29]: 83%
- IC50 [30]: 0.17 µM
- IC50 [31]: 0.05 µM
- Activity [32]: 23%
- Activity [33]: 64.8%
- IC50 [34]: 0.34 µM
- Activity [35]: 8.6%
- Activity [36]: 16.2%
- Activity [37]: 8.4%
- IC50 [38]: 0.13 µM
- Activity [39]: 66.3%
- EC50 [40]: 0.098 µM
- Activity [41]: 31.7%
- IC50 [42]: 0.07 µM
- Activity [43]: 111%
- Activity [44]: 65.4%
- Activity [45]: 9.1%
- Activity [46]: 55%
- Activity [47]: 89.5%
- IC50 [48]: 0.07 µM
- IC50 [49]: 0.05 µM
